# Assay outcomes: PubChem, several laboratories
# Rows were chosen to be rich in hits. Some 3.8% of all compounds tested hit in one or more screens of this group.
# MPTP inh: mitochondrial permeability transition pore inhibitors, primary screen, biochemical, isolated mouse mitochondria, absorbance; inhibition, % at 10 µM; Ca2+ swelling absorbance, 30 min; 360,000 compounds, 1.4% hits;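 active means inhibition of 50% or more, scaled per plate between neutral and stimulator controls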;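 further: 0% = DMSO wells given calcium and 100% = 1 mM EGTA wells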
# OX1R antag-1: antagonists of human orexin 1 receptor (OX1R). OX1R-expressing cells, FRET antagonist read-out. AID 485270, 2010. 330,000 compounds, 1.8% hits. inhibition, % at 6.6 µM; in the data active means inhibition mostly above about 38%, no sharp cut-off; inactive means mostly below about 40%;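 further: 0% = agonist challenge alone and 100% = reference antagonist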
# Target sequence (O43613 whole entry, looked up): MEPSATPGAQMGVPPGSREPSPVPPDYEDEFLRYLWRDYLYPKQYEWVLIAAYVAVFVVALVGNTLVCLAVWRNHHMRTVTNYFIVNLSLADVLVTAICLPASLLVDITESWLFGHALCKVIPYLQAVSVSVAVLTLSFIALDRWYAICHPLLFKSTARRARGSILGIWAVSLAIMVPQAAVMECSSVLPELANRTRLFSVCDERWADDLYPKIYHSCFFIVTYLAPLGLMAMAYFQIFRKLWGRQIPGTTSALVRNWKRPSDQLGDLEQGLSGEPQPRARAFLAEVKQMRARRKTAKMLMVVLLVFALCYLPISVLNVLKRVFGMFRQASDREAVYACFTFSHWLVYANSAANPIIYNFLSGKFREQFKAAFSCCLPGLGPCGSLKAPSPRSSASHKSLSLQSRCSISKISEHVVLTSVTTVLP
# CHO parental Ca: ATP-evoked calcium signal inhibitors, parental CHO, primary screen, counter-screen for OX1R antagonist project, cell-based, fluorescence, Fluo-8 calcium dye | inhibition, % at 5.6 µM | 330,000 compounds, 0.63% hits | parental CHO-K1, ATP-induced calcium, Fluo-8 fluorescence;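 active means inhibition above that plate's mean sample inhibition plus 3 SD, cut at about 26% in these data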;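 further: 0% = ATP-challenged DMSO wells and 100% = DMSO wells without ATP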
#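 Test system: untransfected parental CHO cell line. Compound: one dose, 5.6 µM nominal. Detection: intracellular calcium via Fluo-8 no-wash fluorescent dye. Measure: % inhibition. Benchmarks: ATP-challenged DMSO wells low, unchallenged DMSO wells high.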
# GPR7 antagonist: GPR7 receptor antagonists, primary screen, cell-based, fluorescence, single concentration; GPR7-expressing cells, fluorescence antagonist assay; inhibition, % at 4.4 µM; 290,000 compounds, 1.1% hits; in the data active means inhibition above about 16%, passing the limit was not always enough;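 further: cells stimulated with the agonist NPW; 0% = agonist with vehicle and 100% = vehicle without agonist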
# OX1R antag-2: OX1R (HCRTR1) antagonists, primary screen, fluorescence, CHO/OX1R cells, Fluo-8 calcium, orexin A. Orexin/Hypocretin receptor type 1 (Homo sapiens), O43613. Fluo-8 calcium fluorescence. inhibition, % at 5 µM. 330,000 compounds, 0.43% hits. AID 434989, 2010;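 active means inhibition above its plate's threshold, mean inhibition of all tested compounds on the plate plus 3 SD, cut at about 37% in these data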;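 further: 0% = orexin A challenge wells and 100% = SB-334867-A antagonist wells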
# Rh123 counter: fluorescence retest of MPTP screen hits in isolated mitochondria, single concentration | shares compounds with MPTP inh | membrane potential, Rhodamine 123 fluorescence | inhibition, % at 10 µM | 5,000 compounds, 78% hits; in the data active means inhibition above about 22%;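 further: 0% = DMSO vehicle and 100% = positive control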
# * marks the source's active call; other numbers are inactive results; / = no result given.
SMILES,MPTP inh,OX1R antag-1,CHO parental Ca,GPR7 antagonist,OX1R antag-2,Rh123 counter
COc1ccc(C2=Nn3c(nnc3C(F)(F)F)SC2)cc1,0,5,-17,7,-13,/
N#C/C(=N\Nc1cccc(C(F)(F)F)c1)C(=O)c1ccsc1,84*,55*,1,15,36,57*
N#Cc1cc(N2CCCCC2)c([N+](=O)[O-])cc1C#N,1,34,-13,7,-8,/
COc1ccc(C(NC(=O)C2CCN(CCCOc3ccccc3)CC2)c2cccs2)cc1 (configuration not stated),2,/,/,/,/,/
O=C(NC(Cc1ccccc1)c1nc2ccccc2[nH]1)c1ccc(Cl)c([N+](=O)[O-])c1 (configuration not stated),93*,19,-3,-9,-19,91*
CN(C)c1ccc(N=C/C=C2/N(C)c3ccccc3C2(C)C)cc1,82*,/,/,-2,/,52*
O=[N+]([O-])c1cccc(-c2noc(-c3ccco3)n2)c1,2,11,-3,-6,-2,/
Cc1ccccc1C(=O)c1cccn1CC(=O)NCCCN1CCCCC1,2,9,10,-12,-10,/
N#Cc1c(NC(=O)c2ccccc2Cl)n(Cc2ccccc2)c2nc3ccccc3nc12,51*,40,15,12,3,51*
COc1ccccc1NS(=O)(=O)c1cc(NC(=S)Nc2cc(C)cc(C)c2)ccc1Cl,97*,21,-11,5,-22,94*
COc1cccc(-c2csc(N3CCN(C(=S)Nc4ccc(Cl)cc4)CC3)n2)c1,64*,3,5,11,12,70*
Cc1c(Cl)cccc1NC(=S)N1CCCN(Cc2ccccc2F)C1,69*,3,16,-6,25,74*
OCCNCc1cc(Br)ccc1OCc1ccc(Cl)cc1Cl,82*,/,/,21,/,20*
O=C(C1CCC(=O)N(C2CCCC2)C1)N1CCN(c2ccc(Cl)cc2)CC1 (configuration not stated),-2,5,-17,5,-23,/
c1coc(Cn2c(-c3ccco3)nc3ccccc32)c1,51*,16,-6,-4,-15,-7
CCCN(C(=O)c1ccc(N(C)S(=O)(=O)c2ccc(C)cc2)cc1)C1CCS(=O)(=O)C1 (configuration not stated),1,5,-6,/,-21,/
O=C(N/C=C\c1ccccc1)NCc1ccc(Cl)cc1Cl,4,26,-13,1,-11,/
COc1ccc(NC(=O)c2ccc(COc3ccccc3Br)o2)c(OC)c1,1,11,-45,/,-10,/
Nc1nc2n(n1)C(c1ccccc1)CC(c1ccc(F)cc1)N2 (configuration not stated),-1,7,-5,-8,-9,/
CC(C)(C)c1ccc(S(=O)(=O)N2CCC(c3nc4ccc(Cl)cc4[nH]3)CC2)cc1,94*,-9,-14,2,27,90*
Cc1ccccc1-c1nn(-c2ccc(F)cc2F)cc1CNCCCN(C)C,87*,14,-7,1,-30,-12
CC1(C)C(=O)Nc2ccccc2N1C(=O)CSc1nc(-c2ccccc2)cs1,98*,29,-25,-5,-22,70*
COc1ccc(-n2nc([N+](=O)[O-])c(=NCCc3ccc(C)cc3)n2O)cc1,2,34,-22,-10,-41,/
Cc1cc(C(=O)Nc2ccccc2C(=O)O)ccc1NC(=O)COc1cccc(C)c1C,1,6,-7,1,-7,/
NC(c1ccccc1)c1csc(NC(=O)Nc2ccc(OC(F)(F)F)cc2)n1 (configuration not stated),70*,/,/,/,/,78*
O=C(Cc1ccccc1)Nc1nccs1,-1,26,-3,2,1,/
Nc1nnc(-c2cccc(F)c2)s1,1,19,-26,-2,5,/
O=C(NCCc1ccc(F)cc1)Nc1ccc([N+](=O)[O-])cc1,82*,/,/,10,/,79*
